Source: PubChem
HCV NS3 hel inh = inhibitors of HCV NS3 helicase, primary screen, biochemical, Cy5 molecular beacon fluorescence. inhibition, % at 10.9 µM. Hepatitis C virus NS3 helicase. NS3 helicase DNA unwinding. 290,000 tested, 0.56% active;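 active = inhibition above the mean of all tested compounds plus 3 SD, set per campaign, cut at about 35% in these data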
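Measured by: Cy5 fluorescence, 0 and 60 min reads / Assay system: NS3 helicase fragment of HCV / Control set: low DMSO, high thioflavine S at 110 µM / Times: 1 h reaction at 25 °C, ATP-initiated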
pCIP destab = p/CIP-EGFP fusion destabilizers, primary screen, fluorescence, F442A cells | Q05BA5 | 16 h | decrease of EGFP signal, % at 10 µM | 290,000 tested, 0.01% active | AID 1984, 2009;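 active = EGFP signal decrease of at least 30% at 10 µM or well 3 SD below plate mean, unless failing retest; inactive = the rest, including hits failing retest or dose response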
GPR7 antag = GPR7 receptor antagonists, primary screen, cell-based, fluorescence, single concentration. 290,000 tested, 1.1% active. GPR7-expressing cells, fluorescence antagonist assay. Neuropeptides B/W receptor type 1 (Homo sapiens), P48145. inhibition, % at 4.4 µM; in the data active = inhibition above about 16%, passing the limit was not always enough;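 note: cells stimulated with the agonist NPW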
HCV core dimer = inhibitors of HCV core protein dimerization, primary screen, biochemical, TR-FRET, high-throughput; inhibition, % at 5 µM; 300,000 tested, 0.33% active; TR-FRET GST/Flag-core106 dimerization, 1536-well;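 active = inhibition above the mean of all tested compounds plus 3 SD, set per screening campaign, cut at about 45% in these data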
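System: GST/Flag-tagged HCV core106 proteins. Incubation: compound-protein-antibody incubation 4 h at 22.5 °C. Technique: HTRF with 340 nm excitation, 617/671 nm emission. Medium: KF-containing HEPES buffer, pH 7.45, DTT, CHAPS, BSA. Read-out: inhibition (%) from 671 over 617 nm ratio. Also added: Eu(K)-anti-GST 90 ng/mL plus XL665-anti-Flag 1 µg/mL.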
DNA FID counter-1 = compounds displacing fluorescent DNA intercalator, primary screen, artefact control for HCV NS3 helicase inhibitor project, biochemical, FID fluorescence; DNA fluorescent intercalator displacement; inhibition, % at 7.9 µM; 290,000 tested, 0.17% active;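 note: higher means more ethidium bromide displaced from hairpin DNA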
NS3 helicase cf = HCV NS3 helicase inhibitors, retest, confirmation, biochemical, Cy5 molecular beacon fluorescence, triplicate. shares compounds with HCV NS3 hel inh. NS3 helicase DNA unwinding. inhibition, % at 10.9 µM. 1,600 tested, 31% active;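 active = inhibition above the mean of all tested compounds plus 3 SD, cutoff set per campaign, cut at about 36% in these data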
DNA FID counter-2 = compounds displacing fluorescent DNA intercalator, artefact control for HCV NS3 helicase inhibitor project, biochemical, FID fluorescence, triplicate | 1,600 tested, 4% active | shares compounds with HCV NS3 hel inh | inhibition, % at 7.9 µM | AID 1945, 2009 | DNA fluorescent intercalator displacement;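 note: higher means more displacement of ethidium bromide from the DNA hairpin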
Large screens that a line does not name were inactive (follow-up assays come after a bar, where shown). Hits are enriched below; roughly 1.9% of the tested compounds scored in any of these assays. Cut-off read from the data, not from the text of the source, unless noted: active = inhibition above about 37%; inactive = the rest.

O=C(Nc1cccc(O)c1)c1cnn2cccnc12	none
O=C(c1ccccc1)N1CCN(c2ccc([N+](=O)[O-])c(NCc3cccnc3)c2)CC1	none
CCCC[C@@H](CNC)NC[C@H](NCCCCC1CCCCC1)C(C)C	none
Cc1cccc(NC(=O)CSc2nnc(-c3ccco3)c(-c3ccco3)n2)c1C	HCV NS3 hel inh 52 | NS3 helicase cf 77 | DNA FID counter-2 inactive
COc1cc(/C=C2/SC(=S)NC2=O)ccc1OS(=O)(=O)c1ccc(C)cc1	HCV NS3 hel inh 52.9 | NS3 helicase cf 58.8 | DNA FID counter-2 inactive
COc1ccc(OC)c(NC(=O)CN2C(=O)C3(OCCCO3)c3ccccc32)c1	HCV NS3 hel inh 54.4 | NS3 helicase cf inactive | DNA FID counter-2 inactive
Clc1ccccc1C1=CC(c2ccco2)n2ncnc2N1 (configuration not stated)	HCV NS3 hel inh 41 | NS3 helicase cf inactive | DNA FID counter-2 inactive
O=C(O)c1nn(Cc2csc(-c3ccccc3)n2)c(=O)c2ccccc12	HCV NS3 hel inh 48 | NS3 helicase cf inactive | DNA FID counter-2 inactive
COc1ccc(N(CC(=O)NC2CC3CCC2C3)S(=O)(=O)c2ccc(C)c([N+](=O)[O-])c2)cc1 (configuration not stated)	none
O=C(C1=C(O)C(=O)N(c2ncccn2)C1c1ccc(Cl)cc1)c1ccco1 (configuration not stated)	HCV NS3 hel inh 43 | NS3 helicase cf inactive | DNA FID counter-2 inactive
CC(C)N=c1scc(-c2cccs2)n1/N=C/c1ccc(O)c(O)c1O	HCV NS3 hel inh 43 | NS3 helicase cf inactive | DNA FID counter-2 inactive
O=C(Cn1cnc2ccccc2c1=O)Nc1nnc(SCc2ccc(Cl)cc2)s1	none
Cc1ccc(NC(=S)NC(=O)c2ccc(-c3ccc(Cl)cc3)o2)c(O)c1	none
CCOC(=O)C1CCCN(C(=O)c2cc(-c3ccc(F)cc3)nc3ccccc23)C1 (configuration not stated)	none
CSc1nc(O)c(C(c2ccc(OC(C)C)cc2)c2c(O)nc(SC)[nH]c2=O)c(=O)[nH]1	none (no result: HCV NS3 hel inh, pCIP destab, GPR7 antag, DNA FID counter-1)
Cc1onc(-c2ccccc2)c1C(=O)N/N=C/c1ccco1	HCV NS3 hel inh 40 | NS3 helicase cf inactive | DNA FID counter-2 inactive
Cc1cc(C(=O)O)ccc1-n1c(C)ccc1C	HCV NS3 hel inh 78 (no result: pCIP destab) | NS3 helicase cf 90 | DNA FID counter-2 inactive
Cc1cc(C)cc(-n2cccc2/C=C2/C(=N)N3C(=NC2=O)SN=C3S(C)(=O)=O)c1	none
O=C(CSc1ccccc1)Nc1nccs1	none
Cc1ccc(N2C(=O)C(NC(=O)c3ccccc3)(C(F)(F)F)C3=C2CC(C)(C)CC3=O)cc1 (configuration not stated)	none
CCCCCOc1ccc(N2C(=O)CC(N(O)c3ccccc3)C2=O)cc1 (configuration not stated)	HCV NS3 hel inh 45 | NS3 helicase cf inactive | DNA FID counter-2 inactive
O=C(NCc1cccc(C(F)(F)F)c1)c1ccc2c(c1)OCO2	none (no result: HCV core dimer)
CCOC(=O)c1ccc(NC(=O)COc2ccc(CNC3CCCCC3)cc2OC)cc1	none
Cc1occc1-c1nnc(SCC(=O)N2CCCc3ccccc32)n1Cc1ccco1	HCV NS3 hel inh 45 (no result: HCV core dimer) | NS3 helicase cf inactive | DNA FID counter-2 inactive
COc1cccc(/C=N/NC(=O)c2oc3nc(-c4ccccc4)cc(-c4ccco4)c3c2N)c1	HCV NS3 hel inh 39 | NS3 helicase cf inactive | DNA FID counter-2 inactive
O=C(CNc1ccc2ccccc2c1)N/N=C/c1ccc([N+](=O)[O-])o1	HCV NS3 hel inh 55 | NS3 helicase cf inactive | DNA FID counter-2 inactive
O=C(O)c1cccc(-n2cccc2/C=C/[N+](=O)[O-])c1	HCV NS3 hel inh 41 | NS3 helicase cf 41 | DNA FID counter-2 inactive
Cn1c(C(=O)OCC(=O)NCc2ccco2)cc2sccc21	none
